Bioassay records: PubChem BioAssay, several laboratories
beta cell repl: induces beta-cell replication in MIN6 cells; 0.29% of 330,000 active; AID 2380; MIN6 cells proliferation, ATPlite luminescence, 48 h; cells starved in 0.2% serum; 100% = growth in 10% serum; proliferation, % at 10 µM;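 active means compounds whose signal lies at least 3.5 SD above the mean of all wells on their plate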
ANO1 block: inhibitors of mouse TMEM16A calcium-activated chloride channel; Q8BHY3; HEK293 TMEM16A/YFP iodide influx fluorescence, ionomycin; normalized B-score (activity score, 25-100; higher = stronger inhibition) at 10 µM; 1.2% of 310,000 active; AID 588511;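 active means ratio plate-corrected score three or more library SD toward inhibition, starting fluorescence score within five deviations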;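 further: score derived from kinetic fluorescence span divided by baseline fluorescence per well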
Target sequence (Q8BHY3 whole entry, looked up): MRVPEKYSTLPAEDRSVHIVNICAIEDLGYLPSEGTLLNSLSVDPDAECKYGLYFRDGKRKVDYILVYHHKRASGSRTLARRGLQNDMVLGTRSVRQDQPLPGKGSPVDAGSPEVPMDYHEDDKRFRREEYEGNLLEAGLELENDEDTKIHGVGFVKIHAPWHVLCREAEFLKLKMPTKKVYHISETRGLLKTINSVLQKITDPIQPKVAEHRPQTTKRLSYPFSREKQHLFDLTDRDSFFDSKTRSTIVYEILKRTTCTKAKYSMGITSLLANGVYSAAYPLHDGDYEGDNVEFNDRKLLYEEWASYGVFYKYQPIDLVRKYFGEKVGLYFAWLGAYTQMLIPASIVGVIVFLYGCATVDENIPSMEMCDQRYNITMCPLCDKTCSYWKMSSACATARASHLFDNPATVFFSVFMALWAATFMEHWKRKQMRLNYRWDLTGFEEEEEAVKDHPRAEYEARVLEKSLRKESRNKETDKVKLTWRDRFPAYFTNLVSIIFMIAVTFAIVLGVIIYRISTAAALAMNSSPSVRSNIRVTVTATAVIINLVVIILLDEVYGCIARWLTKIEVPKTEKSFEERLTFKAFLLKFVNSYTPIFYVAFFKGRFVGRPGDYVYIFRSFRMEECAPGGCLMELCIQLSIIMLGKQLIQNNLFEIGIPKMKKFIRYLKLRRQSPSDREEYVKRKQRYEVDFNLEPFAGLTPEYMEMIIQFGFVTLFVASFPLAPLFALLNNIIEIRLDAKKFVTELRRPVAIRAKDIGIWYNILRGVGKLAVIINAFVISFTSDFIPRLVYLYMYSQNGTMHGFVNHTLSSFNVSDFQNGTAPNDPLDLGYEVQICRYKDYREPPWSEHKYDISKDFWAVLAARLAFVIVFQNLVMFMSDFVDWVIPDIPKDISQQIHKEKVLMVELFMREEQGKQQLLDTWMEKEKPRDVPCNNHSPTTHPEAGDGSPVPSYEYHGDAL
TMEM16A act: mouse TMEM16A channel activation, primary screen. Q8BHY3. HEK293 TMEM16A/YFP-H148Q/I152L, iodide quench fluorescence; stronger effect = lower value. B-score at 10 µM. 0.3% of 340,000 active. AID 623877;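 active means fluorescence-ratio B-score plate-corrected deviation score at least 3 library SD below zero, with starting fluorescence score within 5 deviations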;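 further: channel opened by trigger with iodide after compound preincubation; score built on the fluorescence ratio of max minus min over baseline; more negative score means more quench and so TMEM16A activation or potentiation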
MC4R antagonist: antagonists of human melanocortin 4 receptor (MC4R); P32245; MC4R-expressing cells, MTII-stimulated cAMP, LANCE TR-FRET; inhibition, % at 6.5 µM; 0.48% of 360,000 active; AID 540295;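 active means inhibition above its plate's cutoff, the mean of tested wells on that plate plus 3 SD, cut at about 29% in these data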
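Material – human MC4R-expressing U2OS cells · Repeats – no replicates · Detection – TR-FRET with Eu-cAMP and labeled anti-cAMP, 671 nm · Times – compound 30 min, challenge 1 h, detection 1 h · Compound – single nominal compound dose of 6.5 µM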
m5-HT2A agonist: agonists of mouse serotonin 5-HT2A receptor (HTR2A); CHO-K1 mHTR2A beta-arrestin complementation, luminescence; percent of 30 µM serotonin response; activation, % at 7.6 µM; 0.66% of 360,000 active;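 active means activation above a run cutoff, the mean activation of all tested compounds plus 3 SD, cut at about 14% in these data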
MC4R barr agon: human MC4R agonism via beta-arrestin. 0.98% of 360,000 active. AID 540308. activation, % at 8.9 µM. U2OS MC4R beta-arrestin complementation, luminescence; percent of melanotan II response, DMSO zero;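 active means activation above a per-plate cutoff, the mean activation of sample wells on that plate plus 3 SD, cut at about 8% in these data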
cAMP nonselect: U2OS forskolin cAMP inhibition counter-screen | shares compounds with MC4R antagonist | 26% of 1,600 active | inhibition, % at 6.5 µM | parental U2OS, LANCE TR-FRET;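 active means mean inhibition over triplicates above the low-control well mean plus 3 SD, set per campaign, cut at about 13% in these data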;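 further: signal is single emission at 671 nm which falls as cellular cAMP rises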
MC4R antag conf: human MC4R cAMP antagonism confirmation. shares compounds with MC4R antagonist. MC4R-expressing cells, MTII-stimulated cAMP, TR-FRET. inhibition, % at 6.5 µM. 27% of 1,600 active. AID 602195; in the data active means inhibition above about 29%
A number is an active result; n = inactive; x = no result given; + = active, no number. Hits are enriched below; roughly 3.4% of the tested compounds scored in any of these assays.

SMILES	beta cell repl	ANO1 block	TMEM16A act	MC4R antagonist	m5-HT2A agonist	MC4R barr agon	cAMP nonselect	MC4R antag conf
O=S(=O)(c1ccccc1)C1CON(Cc2ccccc2)C1c1ccccc1 (centres undefined)	n	n	n	29.7	n	n	n	n
CC(=O)Oc1ccc2nc(-c3ccco3)oc(=O)c2c1	n	n	n	34	n	n	n	39
COC(=O)COc1ccc2c(=O)c(-c3ccccc3)coc2c1	n	n	n	44	n	n	28	52
CC1=NN(c2ccccc2)C(=O)/C1=C\c1cn(-c2ccccc2)nc1C	n	n	n	28	n	n	n	n
CCN(C[C@H]1N[C@@](CC)(C(=O)OC)[C@H]2C(=O)N(Cc3ccccc3)C(=O)[C@@H]12)C(=O)c1ccc(C(C)(C)C)cc1	n	x	x	41	n	n	n	n
CCN(CC)C(=O)CSc1nc2ncccc2[nH]1	n	n	n	n	n	n	x	x
CCN1CCN(c2ccc(S(=O)(=O)N3CCCCC3)cc2NC(=O)c2ccc([N+](=O)[O-])s2)CC1	n	n	n	n	n	n	x	x
COC(=O)CSc1nnc(-c2ccc(S(=O)(=O)NCc3ccccc3Cl)cc2)o1	n	n	n	36	n	n	n	40
Cc1cc(C(=O)N2CCC(CO)(Cc3cccc(C(F)(F)F)c3)CC2)n[nH]1	n	n	n	n	n	n	x	x
CC1(c2nnnn2-c2ccc3c(c2)OCCO3)CCC(=O)N1C1CC1 (centres undefined)	x	x	x	x	n	x	x	x
COC(=O)c1sc(N2C(=O)C(O)=C(C(=O)c3ccc(C)o3)C2c2ccc(F)cc2)nc1C (centres undefined)	n	n	n	33	n	n	17	n
COCc1[nH]nc2c1C(c1ccsc1)C(C#N)=C(N)O2 (centres undefined)	n	n	n	n	n	n	x	x
COc1ccc2nc(SC(C)C(=O)NC3CCCC3)[nH]c2c1 (centres undefined)	n	x	n	n	n	n	x	x
Cc1cccc2cc(C#N)c(SCC(=O)NCc3cccs3)nc12	n	n	n	38.8	n	n	41.2	80.4
CCOC(=O)Cc1csc(NC(=O)CSc2nnc(-c3ccc(NS(=O)(=O)CC)cc3)o2)n1	n	n	n	30	n	n	n	n
O=C(Nc1nc2c(F)cc(F)cc2s1)c1ccc([N+](=O)[O-])o1	n	n	n	n	n	n	x	x
CN(C)C(=O)c1cccc(-c2cc(NC=O)c3ncc(-c4ccc(F)c(Cl)c4)n3c2)c1	x	x	x	n	n	n	x	x
Cc1cc(NC(=O)COC(=O)CNS(=O)(=O)c2ccc(C)c(C)c2)no1	n	n	n	47	n	n	14	30
O=C(CNS(=O)(=O)c1ccc2ccccc2c1)OCc1nnc(-c2ccccc2)o1	n	n	n	35	n	n	17	35
C=CCn1c(SCC(=O)N(CC)C2CCS(=O)(=O)C2)nc2scc(-c3ccccc3)c2c1=O (centres undefined)	x	x	n	n	n	n	x	x
COc1cccc(-c2cnc3c(NC=O)cc(-c4ccncc4)cn23)c1	x	x	x	n	n	n	x	x
O=S(=O)(CCNC1CC1)NC1CCCCC1	x	x	x	n	n	n	x	x
Cn1nc(C(=O)NNC(=O)CCc2ccccc2Cl)c2ccccc2c1=O	n	n	n	n	n	n	x	x
CCOC(=O)c1[nH]c(C(=O)O)c(OC(=O)CC)c1C	n	n	n	n	n	n	x	x
COc1ccc(N2CCN(c3n[nH]c(N)n3)CC2)cc1	n	n	n	35	n	n	n	n
SMILES	beta cell repl	ANO1 block	TMEM16A act	MC4R antagonist	m5-HT2A agonist	MC4R barr agon	cAMP nonselect	MC4R antag conf
O=C(O)Cc1ccc(S(=O)(=O)N2CCCC2)s1	n	x	n	n	n	n	x	x
CC(C)(C)Nc1nc(Cl)nc(N(C#N)CN2C(=O)c3ccccc3S2(=O)=O)n1	n	n	n	35	n	n	25	51
CCOC(=O)CNC(=O)CSc1nc2c(C)cccc2cc1CC	n	n	n	33.8	n	n	n	n
O=C(CCCc1nc2ccccc2s1)NCc1cccnc1	n	n	n	28.9	n	n	n	n
O=C(CN1C(=O)COc2ccccc21)c1cccc(Cl)c1	n	n	x	n	n	n	x	x
Cc1ccc(OCC(=O)NNC(=O)C2CCN(c3nc(C)cc(C)n3)CC2)cc1	n	n	n	28.6	n	n	n	n
COc1ccccc1C(C)NC(=O)c1ccccc1SCC(=O)N1CCCC1 (centres undefined)	n	n	n	n	n	n	x	x
CCOC(=O)C1CCCN(C(=O)Cn2sc3nc(C)cc(C)c3c2=O)C1 (centres undefined)	n	n	n	42	n	n	n	30
COc1ccc(Cl)cc1-c1n[nH]c(=S)o1	n	n	n	72	n	n	45	78
C=CCOC(=O)Nc1nc(CCNC(=O)OC(C)(C)C)c(C(=O)O)s1	x	x	x	x	n	x	x	x
O=C1C(Cl)=C(N2CCCCC2)C(=O)C(Cl)=C1c1cnc(N2CCCCC2)s1	n	x	n	n	n	n	x	x
CCCCC[C@@H](/C=C/C1C(=O)C=C[C@H]1C/C=C\CCCC(=O)OC)OC(C)=O (some centres undefined)	x	x	x	n	n	n	x	x
Cc1c(Cl)cnc(NC(=O)COC(=O)CNC(=O)c2ccccc2)c1Cl	n	x	n	n	n	n	x	x
COc1ccc(OC)c(NC(=S)N2CCN(Cc3ccccc3)CC2)c1	n	n	n	n	n	n	x	x
COc1ccc(/C=N\NC(=O)c2sccc2C)cc1Cn1nc(C)cc1C	n	n	n	n	n	n	x	x
Cc1ccc(Cn2c(SCC(=O)N3CC(=O)Nc4ccccc43)nc3ccccc3c2=O)cc1	n	n	n	29	n	n	n	n
CC(C)[C@H](CN1CCC[C@H]1CN1C(N)=NC[C@H]1C(C)C)N1C[C@@H](Cc2ccccc2)N(CCCC2CCCC2)C1=N	n	x	x	30	n	n	n	n
COc1ccc(CNCCC(c2ccc(OC)cc2)c2ccccc2OC)cc1 (centres undefined)	n	n	n	n	n	n	x	x
O=C(c1cc(-c2ccccc2)on1)N1CCN(c2ccccc2)CC1	n	n	n	n	n	n	x	x
O=C(Nc1ccccc1)c1cnc2n(c1=O)CCS2	n	n	n	n	n	n	x	x
Cc1cccc(C(=O)NC2=NCCS2)c1	n	n	n	33	n	n	n	n
COc1ccc2c(c1)c(CC(=O)Nc1ccc(C(C)=O)cc1)c(C)n2C(=O)c1ccc(Cl)cc1	n	n	n	29	n	n	n	n
